Experimental data: ChEMBL document CHEMBL1147000, “Synthesis and evaluation of succinoyl-caprolactam gamma-secretase inhibitors” (Bioorg Med Chem Lett, 2006)
pIC50, pKi: −log10 of the molar value. ≈ marks a conversion by molar mass, not a printed value.

What was measured:
HEK293 = test: Inhibition of beta-amyloid peptide production in HEK293 cell line; format: functional, cell-based; conditions: Homo sapiens
[1] = Percent of unbound ligand in Beagle dog at 0.5 mg/kg, po; format: ADME, organism-based, Canis lupus familiaris; set-up: dose 0.5 mg/kg, route oral; conditions: in vivo
[2] = Clearance in Beagle dog at 0.5 mg/kg, po; format: ADME, organism-based, Canis lupus familiaris; set-up: dose 0.5 mg/kg, route oral; conditions: in vivo
In short: (§1)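 Beagle dogs were dosed in cassette format with up to nine other compounds. Doses were kept low to limit interactions: 0.25 mg/kg iv and 0.5 or 1.0 mg/kg po. Pharmacokinetic parameters were derived from these dosings.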

Canis familiaris [3] = test: Volume of distribution in Beagle dog at 0.5 mg/kg, po; format: ADME, organism-based, Canis lupus familiaris; set-up: dose 0.5 mg/kg, route oral; conditions: in vivo; in short: as §1
[4] = Half life in Beagle dog at 0.5 mg/kg, po; format: ADME, organism-based, Canis lupus familiaris; set-up: dose 0.5 mg/kg, route oral; conditions: in vivo; in short: as §1
[5] = Cmax in Beagle dog at 0.5 mg/kg, po; format: ADME, organism-based, Canis lupus familiaris; set-up: dose 0.5 mg/kg, route oral; conditions: in vivo; in short: as §1
[6] = Oral bioavailability in Beagle dog at 0.5 mg/kg, po; format: ADME, organism-based, Canis lupus familiaris; conditions: in vivo; in short: as §1
[7] = Inhibition of gamma secretase mediated Notch1 signalling in NIH3T3 cells; format: functional, cell-based; conditions: Mus musculus
In short: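 NIH3T3 cells were grown in DMEM with 10% calf serum, penicillin/streptomycin, 2 mM L-glutamine and 1 mM pyruvate. They were transiently batch-transfected for 24 h with mouse Notch-1 ΔE, vector DNA and a CBF1-luciferase reporter (four tandem CBF1 binding elements). Cells were then replated in defined medium with 0.0125% BSA, treated with serial compound dilutions for 20 h, and read by luciferase luminescence.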

[8] = Solubility at pH 7.4; format: physicochemical; conditions: buffer
Interstitial collagenase = target: T1, Interstitial collagenase (Homo sapiens, UniProt P03956); test: Inhibition of MMP1
T1 sequence (P03956 whole entry): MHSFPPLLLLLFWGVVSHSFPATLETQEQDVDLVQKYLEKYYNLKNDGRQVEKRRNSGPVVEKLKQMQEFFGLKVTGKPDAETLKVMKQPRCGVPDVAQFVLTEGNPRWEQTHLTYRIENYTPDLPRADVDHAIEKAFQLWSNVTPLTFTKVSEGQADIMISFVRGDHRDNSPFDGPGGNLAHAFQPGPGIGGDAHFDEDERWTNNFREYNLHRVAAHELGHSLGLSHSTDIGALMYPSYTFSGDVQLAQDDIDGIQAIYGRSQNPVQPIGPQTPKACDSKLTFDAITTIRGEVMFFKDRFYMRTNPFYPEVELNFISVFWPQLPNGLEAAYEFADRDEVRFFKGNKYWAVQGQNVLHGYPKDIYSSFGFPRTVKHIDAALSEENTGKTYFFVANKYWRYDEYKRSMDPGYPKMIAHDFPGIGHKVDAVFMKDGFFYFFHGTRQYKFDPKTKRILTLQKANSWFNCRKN

[9] = target: 72 kDa type IV collagenase (Homo sapiens, UniProt P08253); test: Inhibition of MMP2
Sequence of 72 kDa type IV collagenase (P08253 whole entry): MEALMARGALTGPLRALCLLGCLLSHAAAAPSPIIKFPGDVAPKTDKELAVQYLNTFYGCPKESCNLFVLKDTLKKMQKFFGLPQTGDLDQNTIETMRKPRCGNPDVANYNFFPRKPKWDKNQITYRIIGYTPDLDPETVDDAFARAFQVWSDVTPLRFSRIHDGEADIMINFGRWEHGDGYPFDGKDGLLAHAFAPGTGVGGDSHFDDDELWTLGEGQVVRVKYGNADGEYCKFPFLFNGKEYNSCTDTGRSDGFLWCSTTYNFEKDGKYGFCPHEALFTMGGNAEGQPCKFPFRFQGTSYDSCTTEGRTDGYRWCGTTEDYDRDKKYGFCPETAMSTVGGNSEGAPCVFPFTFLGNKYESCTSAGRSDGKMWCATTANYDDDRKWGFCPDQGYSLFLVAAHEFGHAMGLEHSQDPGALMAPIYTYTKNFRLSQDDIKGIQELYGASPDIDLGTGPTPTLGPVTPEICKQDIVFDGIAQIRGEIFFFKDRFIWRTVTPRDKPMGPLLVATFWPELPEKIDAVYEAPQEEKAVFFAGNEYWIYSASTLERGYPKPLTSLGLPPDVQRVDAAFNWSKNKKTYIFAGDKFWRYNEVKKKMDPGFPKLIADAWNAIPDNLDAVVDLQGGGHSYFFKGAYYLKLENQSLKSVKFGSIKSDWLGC

Matrilysin = target: T2, Matrilysin (Homo sapiens, UniProt P09237); test: Inhibition of MMP7
T2 sequence (P09237 whole entry): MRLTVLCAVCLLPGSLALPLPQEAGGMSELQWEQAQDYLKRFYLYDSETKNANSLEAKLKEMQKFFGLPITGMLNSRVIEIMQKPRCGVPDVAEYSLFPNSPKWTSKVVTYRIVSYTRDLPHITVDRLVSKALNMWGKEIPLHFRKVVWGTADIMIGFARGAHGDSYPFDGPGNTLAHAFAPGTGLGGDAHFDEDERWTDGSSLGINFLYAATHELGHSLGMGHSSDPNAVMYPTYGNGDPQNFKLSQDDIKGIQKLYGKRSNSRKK

[10] = target: Matrix metalloproteinase-9 (Homo sapiens, UniProt P14780); test: Inhibition of MMP9
Sequence of Matrix metalloproteinase-9 (P14780 whole entry): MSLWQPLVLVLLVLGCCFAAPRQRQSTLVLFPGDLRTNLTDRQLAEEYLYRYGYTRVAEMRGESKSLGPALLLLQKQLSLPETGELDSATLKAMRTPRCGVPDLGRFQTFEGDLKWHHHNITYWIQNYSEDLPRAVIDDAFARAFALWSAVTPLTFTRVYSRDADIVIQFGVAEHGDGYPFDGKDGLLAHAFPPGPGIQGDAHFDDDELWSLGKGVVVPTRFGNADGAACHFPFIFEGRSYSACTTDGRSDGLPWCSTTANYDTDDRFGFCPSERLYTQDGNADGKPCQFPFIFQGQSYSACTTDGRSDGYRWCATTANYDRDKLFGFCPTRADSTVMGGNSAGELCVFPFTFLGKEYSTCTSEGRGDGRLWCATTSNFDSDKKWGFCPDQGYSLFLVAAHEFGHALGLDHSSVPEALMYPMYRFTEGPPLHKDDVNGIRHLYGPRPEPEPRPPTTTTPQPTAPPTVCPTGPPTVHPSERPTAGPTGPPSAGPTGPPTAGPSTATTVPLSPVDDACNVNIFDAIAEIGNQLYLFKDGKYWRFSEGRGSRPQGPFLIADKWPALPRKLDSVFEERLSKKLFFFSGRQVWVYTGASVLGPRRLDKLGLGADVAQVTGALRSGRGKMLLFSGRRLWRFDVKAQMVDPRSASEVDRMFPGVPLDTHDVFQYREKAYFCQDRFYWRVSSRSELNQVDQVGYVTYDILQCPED

Stromelysin-2 = Stromelysin-2 (Homo sapiens, UniProt P09238); test: Inhibition of MMP10
Sequence of Stromelysin-2 (P09238 whole entry): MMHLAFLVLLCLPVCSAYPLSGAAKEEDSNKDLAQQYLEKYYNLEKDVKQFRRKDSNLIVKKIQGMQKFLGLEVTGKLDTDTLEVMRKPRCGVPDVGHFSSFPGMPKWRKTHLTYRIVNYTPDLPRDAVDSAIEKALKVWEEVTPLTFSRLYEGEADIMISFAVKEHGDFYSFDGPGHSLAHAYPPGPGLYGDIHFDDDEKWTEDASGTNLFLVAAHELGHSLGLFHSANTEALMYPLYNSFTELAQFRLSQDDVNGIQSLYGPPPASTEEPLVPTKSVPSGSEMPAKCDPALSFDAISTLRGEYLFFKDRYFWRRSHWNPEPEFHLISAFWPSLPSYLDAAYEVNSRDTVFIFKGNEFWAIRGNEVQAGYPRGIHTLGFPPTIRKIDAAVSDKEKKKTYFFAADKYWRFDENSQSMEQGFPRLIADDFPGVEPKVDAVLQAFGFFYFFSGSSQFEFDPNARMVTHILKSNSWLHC

Collagenase 3 = Collagenase 3 (Homo sapiens, UniProt P45452); test: Inhibition of MMP13
[11] = target: Matrix metalloproteinase-14 (Homo sapiens, UniProt P50281); test: Inhibition of MMP14
[12] = target: Disintegrin and metalloproteinase domain-containing protein 17 (Homo sapiens, UniProt P78536)
Sequence of Disintegrin and metalloproteinase domain-containing protein 17 (P78536 whole entry, the tested form may be a part): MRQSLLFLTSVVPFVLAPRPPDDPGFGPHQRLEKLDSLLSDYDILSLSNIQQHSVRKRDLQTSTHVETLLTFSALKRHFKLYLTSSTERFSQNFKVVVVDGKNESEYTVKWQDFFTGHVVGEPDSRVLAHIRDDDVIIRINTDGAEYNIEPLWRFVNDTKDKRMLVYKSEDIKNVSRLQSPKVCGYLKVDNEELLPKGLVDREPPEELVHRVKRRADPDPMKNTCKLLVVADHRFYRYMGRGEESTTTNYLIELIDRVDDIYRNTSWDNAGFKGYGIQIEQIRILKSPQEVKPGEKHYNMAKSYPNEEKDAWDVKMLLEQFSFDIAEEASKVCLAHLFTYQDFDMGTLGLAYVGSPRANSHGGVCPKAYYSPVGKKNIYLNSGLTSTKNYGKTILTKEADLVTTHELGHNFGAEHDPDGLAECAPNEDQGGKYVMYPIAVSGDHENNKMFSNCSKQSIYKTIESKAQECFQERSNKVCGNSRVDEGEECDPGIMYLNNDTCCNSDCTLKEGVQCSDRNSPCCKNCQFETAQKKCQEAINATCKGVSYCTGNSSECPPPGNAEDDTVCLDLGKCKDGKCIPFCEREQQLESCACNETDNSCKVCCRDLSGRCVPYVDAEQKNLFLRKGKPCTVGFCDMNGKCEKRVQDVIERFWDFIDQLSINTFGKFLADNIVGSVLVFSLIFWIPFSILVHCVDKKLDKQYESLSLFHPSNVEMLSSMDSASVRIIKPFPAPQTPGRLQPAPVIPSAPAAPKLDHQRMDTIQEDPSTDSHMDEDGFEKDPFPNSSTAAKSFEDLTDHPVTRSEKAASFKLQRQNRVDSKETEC

[13] = Clearance in Beagle dog at 1 mg/kg, po; format: ADME, organism-based, Canis lupus familiaris; set-up: dose 1 mg/kg, route oral; conditions: in vivo; in short: as §1
Canis familiaris [14] = test: Volume of distribution in Beagle dog at 1 mg/kg, po; format: ADME, organism-based, Canis lupus familiaris; set-up: dose 1 mg/kg, route oral; conditions: in vivo; in short: as §1
[15] = Half life in Beagle dog at 1 mg/kg, po; format: ADME, organism-based, Canis lupus familiaris; set-up: dose 1 mg/kg, route oral; conditions: in vivo; in short: as §1
[16] = Cmax in Beagle dog at 1 mg/kg, po; format: ADME, organism-based, Canis lupus familiaris; set-up: dose 1 mg/kg, route oral; conditions: in vivo; in short: as §1
[17] = Oral bioavailability in Beagle dog at 1 mg/kg, po; format: ADME, organism-based, Canis lupus familiaris; conditions: in vivo
In short: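 Beagle dogs given compounds in cassette format with up to nine other compounds. Doses were kept low to limit interactions: 0.25 mg/kg iv, and 0.5 or 1.0 mg/kg po.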

| Compound | pIC50 (HEK293) | other results |
| --- | --- | --- |
| CCCC(C(=O)NO)C(CC(C)C)C(=O)N[C@H]1CCCCN(Cc2cccc(-c3ccc(C(F)(F)F)cc3)c2)C1=O (single isomer, unassigned) | 6.64 | – |
| CCCC(C(N)=O)C(CC(C)C)C(=O)N[C@H]1CCCCN(Cc2cccc(-c3ccc(C(F)(F)F)cc3)c2)C1=O (single isomer, unassigned) | 8.00 | – |
| CCC[C@H](C(N)=O)[C@@H](CC(C)C)C(=O)N[C@H]1CCCCN(Cc2cncc(-c3ccc(F)c(Cl)c3)c2)C1=O | 8.40 | – |
| CCC[C@H](C(=O)NOC)[C@@H](CC(C)C)C(=O)N[C@H]1CCCCN(Cc2cccc(Oc3ccccc3)c2)C1=O | 5.30 | – |
| CCC[C@H](C(N)=O)[C@@H](CC(C)C)C(=O)N[C@H]1CCCCN(Cc2cccc(Oc3ccccc3)c2)C1=O | 7.30 | fraction unbound [1]: 0.004; CL/F [2]: 31.7 mL/min/kg; Vss (Canis familiaris [3]): 1.3 L/kg; half-life [4]: 0.5 h; Cmax [5]: 25 nM; bioavailability [6]: 8%; pIC50 [7]: 7.09; solubility [8]: 1 µg/mL (≈ 1.97 µM) |
| CCC[C@H](C(=O)NNC(=O)[C@@H](CC(N)=O)CC(C)C)[C@@H](CC(C)C)C(=O)N[C@H]1CCCCN(Cc2cccc(Oc3ccccc3)c2)C1=O | < 5.00 | – |
| CCC[C@H](C(N)=O)[C@@H](CC(C)C)C(=O)N[C@H]1CCCCN(Cc2cncc(-c3ccccn3)c2)C1=O | 5.06 | – |
| CCCC(C(=O)NO)C(CC(C)C)C(=O)N[C@H]1CCCCN(Cc2cccc(-c3ccc(F)c(Cl)c3)c2)C1=O (single isomer, unassigned) | 7.00 | – |
| CCCC(C(N)=O)C(CC(C)C)C(=O)N[C@H]1CCCCN(Cc2cccc(-c3ccccc3OC)c2)C1=O (single isomer, unassigned) | 7.52 | – |
| CCCC(C(=O)NO)C(CC(C)C)C(=O)N[C@H]1CCCCN(Cc2cccc(-c3cccc(F)c3)c2)C1=O (single isomer, unassigned) | 6.74 | – |
| CCC[C@H](C(N)=O)[C@@H](CC(C)C)C(=O)N[C@H]1CCCCN(Cc2cccc(Nc3ccccc3)c2)C1=O | – | fraction unbound [1]: 0.015; CL/F [2]: 10 mL/min/kg; Vss (Canis familiaris [3]): 0.4 L/kg; half-life [4]: 1 h; Cmax [5]: 17 nM; bioavailability [6]: 3%; pIC50 [7]: 7.19 |
| CCC[C@H](C(=O)NNC(=O)[C@@H](CCC)[C@@H](CC(C)C)C(=O)N[C@H]1CCCCN(Cc2cccc(Oc3ccccc3)c2)C1=O)[C@@H](CC(C)C)C(N)=O | 6.65 | – |
| CCCC(C(=O)NO)C(CC(C)C)C(=O)N[C@H]1CCCCN(Cc2cccc(-c3cccc(C)c3)c2)C1=O (single isomer, unassigned) | 6.29 | – |
| CCCC(C(N)=O)C(CC(C)C)C(=O)N[C@H]1CCCCN(Cc2cccc(-c3cccc(F)c3)c2)C1=O (single isomer, unassigned) | 6.52 | – |
| CCCC(C(=O)NO)C(CC(C)C)C(=O)N[C@H]1CCCCN(Cc2cccc(-c3ccc(C)cc3)c2)C1=O (single isomer, unassigned) | 6.59 | – |
| CCC[C@H](C(N)=O)[C@@H](CC(C)C)C(=O)N[C@H]1CCCCN(Cc2cncc(-c3ccc(C(F)(F)F)cc3)c2)C1=O | 7.77 | – |
| CCCC(C(=O)NO)C(CC(C)C)C(=O)N[C@H]1CCCCN(Cc2cccc(-c3ccc(OC)cc3)c2)C1=O (single isomer, unassigned) | 6.33 | – |
| CCC[C@@H](CC(=O)NNC(=O)[C@@H](CCC)[C@@H](CC(C)C)C(=O)N[C@H]1CCCCN(Cc2cccc(Oc3ccccc3)c2)C1=O)C(=O)NO | < 5.00 | – |
| CCCC(C(=O)NO)C(CC(C)C)C(=O)N[C@H]1CCCCN(Cc2cccc(-c3cccc(OC)c3)c2)C1=O (single isomer, unassigned) | 6.22 | – |
| CCCC(C(=O)NO)C(CC(C)C)C(=O)N[C@H]1CCCCN(Cc2cccc(-c3ccc(F)cc3)c2)C1=O (single isomer, unassigned) | 6.33 | – |
| CCCC(C(=O)NO)C(CC(C)C)C(=O)N[C@H]1CCCCN(Cc2cccc(-c3ccccc3OC)c2)C1=O (single isomer, unassigned) | 6.52 | – |

| Compound | pIC50 (HEK293) | other results |
| --- | --- | --- |
| CCC[C@H](C(=O)NO)[C@@H](CC(C)C)C(=O)N[C@H]1CCCCN(Cc2cccc(Oc3ccccc3)c2)C1=O | 6.30 | pKi (Interstitial collagenase): 7.68; pKi [9]: 8.15; pKi (Matrilysin): 6.18; pKi [10]: 8.30; pKi (Stromelysin-2): 6.72; pKi (Collagenase 3): 8.00; pKi [11]: 5.92; pKi [12]: 8.40 |
| CCCC(C(N)=O)C(CC(C)C)C(=O)N[C@H]1CCCCN(Cc2cccc(-c3ccc(F)cc3)c2)C1=O (single isomer, unassigned) | 6.72 | – |
| CCC[C@H](C(=O)NO)[C@@H](CC(C)C)C(=O)N[C@H]1CCCCN(Cc2cccc(I)c2)C1=O | 5.52 | – |
| CCC[C@H](C(=O)OC)[C@@H](CC(C)C)C(=O)N[C@H]1CCCCN(Cc2cccc(Oc3ccccc3)c2)C1=O | 5.22 | – |
| CCC[C@H](C(=O)NNC(=O)[C@H](CC(C)C)[C@@H]1CCNC1=O)[C@@H](CC(C)C)C(=O)N[C@H]1CCCCN(Cc2cccc(Oc3ccccc3)c2)C1=O | < 5.00 | – |
| CCCC(C(=O)NO)C(CC(C)C)C(=O)N[C@H]1CCCCN(Cc2cccc(-c3cccc(NC(C)=O)c3)c2)C1=O (single isomer, unassigned) | < 5.00 | – |
| CCCC(C(=O)NO)C(CC(C)C)C(=O)N[C@H]1CCCCN(Cc2cccc(-c3ccc(Cl)cc3Cl)c2)C1=O (single isomer, unassigned) | 6.46 | – |
| CCCC(C(N)=O)C(CC(C)C)C(=O)N[C@H]1CCCCN(Cc2cccc(-c3ccc(Cl)cc3Cl)c2)C1=O (single isomer, unassigned) | 7.85 | – |
| CCCC(C(N)=O)C(CC(C)C)C(=O)N[C@H]1CCCCN(Cc2cccc(-c3ccc(C)cc3)c2)C1=O (single isomer, unassigned) | 7.40 | – |
| CCCC(C(N)=O)C(CC(C)C)C(=O)N[C@H]1CCCCN(Cc2cccc(-c3ccc(F)c(Cl)c3)c2)C1=O (single isomer, unassigned) | 7.77 | CL/F [13]: 6.67 mL/min/kg; Vss (Canis familiaris [14]): 0.8 L/kg; half-life [15]: 1.3 h; Cmax [16]: 116 nM; bioavailability [17]: 25%; pIC50 [7]: 7.74; solubility [8]: 0.1 µg/mL (≈ 0.184 µM) |
| CCC[C@H](C(=O)NC)[C@@H](CC(C)C)C(=O)N[C@H]1CCCCN(Cc2cccc(Oc3ccccc3)c2)C1=O | 5.30 | – |
| CCC[C@H](C(N)=O)[C@@H](CC(C)C)C(=O)N[C@H]1CCCCN(Cc2cncc(-c3ccc(OC)cc3)c2)C1=O | 7.49 | – |
| CCC[C@H](C(=O)NN)[C@@H](CC(C)C)C(=O)N[C@H]1CCCCN(Cc2cccc(Oc3ccccc3)c2)C1=O | 5.80 | – |
| CCC[C@H](C(=O)N(C)OC)[C@@H](CC(C)C)C(=O)N[C@H]1CCCCN(Cc2cccc(Oc3ccccc3)c2)C1=O | 5.30 | – |
| CCCC(C(N)=O)C(CC(C)C)C(=O)N[C@H]1CCCCN(Cc2cccc(-c3ccc(OC)cc3)c2)C1=O (single isomer, unassigned) | 8.10 | – |
| CCC[C@H](C(N)=O)[C@@H](CC(C)C)C(=O)N[C@H]1CCCCN(Cc2cncc(-c3cccnc3)c2)C1=O | 5.66 | – |
| CCC[C@H](C(=O)O)[C@@H](CC(C)C)C(=O)N[C@H]1CCCCN(Cc2cccc(Oc3ccccc3)c2)C1=O | < 5.52 | – |
| CCCC(C(=O)NO)C(CC(C)C)C(=O)N[C@H]1CCCCN(Cc2cccc(-c3ccccc3-c3cccc4ccccc34)c2)C1=O (single isomer, unassigned) | 6.60 | – |
| CCCC(C(N)=O)C(CC(C)C)C(=O)N[C@H]1CCCCN(Cc2ccc(-c3ccc(C(F)(F)F)cc3)cc2)C1=O (single isomer, unassigned) | 7.05 | – |
| CCCC(C(N)=O)C(CC(C)C)C(=O)N[C@H]1CCCCN(Cc2cccc(-c3cccc(OC)c3)c2)C1=O (single isomer, unassigned) | 6.82 | – |
